Test results: ChEMBL document CHEMBL5712087, “Targeting bromodomain-containing protein 4 (BRD4) inhibits MYC expression in colorectal cancer cells” (Neoplasia, 2019)
Activity calls are given as the source filed them. No cut-off for these calls is given here.

Tests used:
LS174T [1] = experiment: Inhibition of colony formation in human LS174T cells for 3 days by crystal violet staining analysis; type: functional, cell-based; conditions: time 3.0 day
Outline: (§1)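 Cells (1-2x10^3) were plated in six-well plates and, after 48 h, exposed to the PROTAC at the stated concentrations for 3–5 days. Plates were then methanol-fixed and stained with crystal violet. Culture was at 37 °C, 5% CO2, with 10% FCS. Media were RPMI 1640 (Caco2, COLO320, DLD1, LS174t), McCoy's (HCT116, HT29) or DMEM/HamsF12 (SW480). Experiments were done ≥3 times.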

[2] = target: T1, von Hippel-Lindau disease tumor suppressor/Bromodomain-containing protein 4 (Homo sapiens) (UniProt O60885+P40337); experiment: PROTAC activity at BRD4/VHL E3 ligase in human COLO 320 cells assessed as decrease in MYC protein expression at 5 to 10 uM for 24 hrs by Western blot analysis; type: cell-based; conditions: dose 5-10 µM
T1 sequence (P40337 whole entry, looked up, other chains not shown): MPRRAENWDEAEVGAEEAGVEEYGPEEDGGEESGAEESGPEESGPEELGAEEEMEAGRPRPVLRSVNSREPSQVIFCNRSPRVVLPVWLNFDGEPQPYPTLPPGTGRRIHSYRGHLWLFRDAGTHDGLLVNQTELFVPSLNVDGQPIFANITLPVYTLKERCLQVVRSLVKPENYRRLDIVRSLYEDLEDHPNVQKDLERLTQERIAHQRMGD
Outline: (§2)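 Eight CRC lines exposed 24 h to PROTAC at 5 or 10 µM (stocks 2 mM in DMSO, diluted in PBS or medium). Lysis in RIPA with protease/phosphatase inhibitors and 2.5 mmol/l DTT; 15 µg protein on 10% SDS-PAGE, semi-dry transfer to nitrocellulose. Anti-BRD4 or anti-MYC at 1:1,000 overnight at 4 °C; GAPDH or β-actin loading control; chemiluminescence.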

[3] = target: T1, von Hippel-Lindau disease tumor suppressor/Bromodomain-containing protein 4 (Homo sapiens); experiment: PROTAC activity at BRD4/VHL E3 ligase in human Caco-2 cells assessed as decrease in BRD4 protein degradation at 5 to 10 uM for 24 hrs by Western blot analysis; type: cell-based; conditions: dose 5-10 µM; outline: as §2
[4] = target: T1, von Hippel-Lindau disease tumor suppressor/Bromodomain-containing protein 4 (Homo sapiens); experiment: PROTAC activity at BRD4/VHL E3 ligase in human SW480 cells assessed as decrease in MYC protein expression at 5 to 10 uM for 24 hrs by Western blot analysis; type: cell-based; conditions: dose 5-10 µM
Outline: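 Eight CRC lines, including LS174t (RPMI 1640) and SW480 (DMEM/HamsF12), all with 10% FCS, were treated with PROTAC at 5 and 10 µM. BRD4 and MYC proteins were detected by immunoblot (RIPA lysate, 15 µg, 10% gel, primary 1:1,000 overnight at 4 °C), with GAPDH/β-actin as loading control.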

[5] = target: T1, von Hippel-Lindau disease tumor suppressor/Bromodomain-containing protein 4 (Homo sapiens); experiment: PROTAC activity at BRD4/VHL E3 ligase in human HT-29 cells assessed as decrease in BRD4 protein degradation at 5 to 10 uM for 24 hrs by Western blot analysis; type: cell-based; conditions: dose 5-10 µM; outline: as §2
[6] = target: T1, von Hippel-Lindau disease tumor suppressor/Bromodomain-containing protein 4 (Homo sapiens); experiment: PROTAC activity at BRD4/VHL E3 ligase in human HCT116 p53-/- cells assessed as decrease in BRD4 protein degradation at 5 to 10 uM for 24 hrs by Western blot analysis; type: cell-based; conditions: HCT-116, dose 5-10 µM; outline: as §2
[7] = target: T1, von Hippel-Lindau disease tumor suppressor/Bromodomain-containing protein 4 (Homo sapiens); experiment: PROTAC activity at BRD4/VHL E3 ligase in human LS174T cells assessed as decrease in MYC mRNA level at 100 to 1000 nM for 24 hrs by RT-qPCR analysis; type: cell-based; conditions: dose 100-1000 nM
Outline: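 LS174t cells were treated for 24 h, then total RNA was Trizol-extracted from 10^6 cells and integrity-checked. 0.7 µg RNA was reverse transcribed and SYBR-type qPCR run for 40 cycles (95 °C 15 s, 60 °C 60 s), with melt-curve control. MYC or BRD4 mRNA was normalised to PPIA and ACTB by the ΔΔCq method. Experiments were run at least three times; mean ± SD.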

HT-29 = experiment: Inhibition of colony formation in human HT-29 cells at 5 to 10 uM by crystal violet staining analysis; type: functional, cell-based; conditions: dose 5-10 µM; outline: as §1
[8] = target: T1, von Hippel-Lindau disease tumor suppressor/Bromodomain-containing protein 4 (Homo sapiens); experiment: PROTAC activity at BRD4/VHL E3 ligase in human LS174T cells assessed as complete BRD4 protein degradation at […] for 24 hrs by Western blot analysis; type: cell-based
Outline: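 LS174t cells (RPMI 1640, 10% FCS) were exposed to 1 nM–10 µM for 24 h. Lysates in RIPA with inhibitors and 2.5 mmol/l DTT; 15 µg protein was run on 10% SDS-PAGE and transferred to nitrocellulose. BRD4 or MYC primary antibodies were used at 1:1,000 overnight at 4 °C, HRP secondary 1:10,000, and GAPDH/β-actin as loading control. Detection was by chemiluminescence.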

DLD-1 = experiment: Inhibition of colony formation in human DLD-1 cells at 5 to 10 uM by crystal violet staining analysis; type: functional, cell-based; conditions: dose 5-10 µM; outline: as §1
HCT-116 [9] = experiment: Inhibition of colony formation in human HCT-116 p53+/+ cells at 5 to 10 uM by crystal violet staining analysis; type: functional, cell-based; conditions: dose 5-10 µM; outline: as §1
Caco-2 = experiment: Inhibition of colony formation in human Caco-2 cells at 5 to 10 uM by crystal violet staining analysis; type: functional, cell-based; conditions: dose 5-10 µM; outline: as §1
LS174T [10] = experiment: Inhibition of colony formation in human LS174T cells at 5 to 10 uM by crystal violet staining analysis; type: functional, cell-based; conditions: dose 5-10 µM; outline: as §1
SW480 = experiment: Inhibition of colony formation in human SW480 cells at 5 to 10 uM by crystal violet staining analysis; type: functional, cell-based; conditions: dose 5-10 µM; outline: as §1
HCT-116 [11] = experiment: Inhibition of colony formation in human HCT-116 p53-/- cells at 5 to 10 uM by crystal violet staining analysis; type: functional, cell-based; conditions: dose 5-10 µM; outline: as §1
COLO 320 = experiment: Inhibition of colony formation in human COLO 320 cells at 5 to 10 uM by crystal violet staining analysis; type: functional, cell-based; conditions: dose 5-10 µM; outline: as §1
[12] = target: T2, Protein cereblon/Bromodomain-containing protein 4 (Homo sapiens) (UniProt O60885+Q96SW2); experiment: PROTAC activity at BRD4/Cereblon in human HT-29 cells assessed as decrease in BRD4 protein degradation at 5 to 10 uM for 24 hrs by Western blot analysis; type: cell-based; conditions: dose 5-10 µM; outline: as §2
T2 sequence (Q96SW2 whole entry, looked up, other chains not shown): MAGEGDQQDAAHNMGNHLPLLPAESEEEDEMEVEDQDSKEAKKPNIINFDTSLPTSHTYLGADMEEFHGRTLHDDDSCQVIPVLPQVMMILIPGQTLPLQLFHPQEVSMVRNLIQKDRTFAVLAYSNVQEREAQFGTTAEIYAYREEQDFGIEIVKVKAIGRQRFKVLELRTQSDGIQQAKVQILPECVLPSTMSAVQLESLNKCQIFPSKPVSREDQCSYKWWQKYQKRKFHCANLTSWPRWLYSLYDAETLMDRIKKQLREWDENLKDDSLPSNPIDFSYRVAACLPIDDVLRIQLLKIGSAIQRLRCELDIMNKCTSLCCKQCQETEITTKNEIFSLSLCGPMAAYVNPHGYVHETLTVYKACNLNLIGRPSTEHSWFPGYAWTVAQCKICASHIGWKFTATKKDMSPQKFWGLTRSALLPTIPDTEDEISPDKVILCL

[13] = target: T2, Protein cereblon/Bromodomain-containing protein 4 (Homo sapiens); experiment: PROTAC activity at BRD4/Cereblon in human HCT116 p53+/+ cells assessed as decrease in MYC protein expression at 5 to 10 uM for 24 hrs by Western blot analysis; type: cell-based; conditions: HCT-116, dose 5-10 µM; outline: as §2
[14] = target: T2, Protein cereblon/Bromodomain-containing protein 4 (Homo sapiens); experiment: PROTAC activity at BRD4/Cereblon in human LS174T cells assessed as BRD4 protein degradation at 100 to 500 nM pretreated with proteasome inhibitor MG132 for 4 hrs by Western blot analysis; type: cell-based; conditions: dose 100-500 nM
Outline: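 LS174t cells pre-incubated 4 h with proteasome inhibitor MG132 (10 mM DMSO stock) before PROTAC exposure. BRD4 read by immunoblot: 15 µg lysate, 10% SDS-PAGE, anti-BRD4 1:1,000 overnight at 4 °C, GAPDH/β-actin loading control.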

[15] = target: T2, Protein cereblon/Bromodomain-containing protein 4 (Homo sapiens); experiment: PROTAC activity at BRD4/Cereblon in human LS174T cells assessed as decrease in MYC mRNA level at 100 to 1000 nM for 24 hrs by RT-qPCR analysis; type: cell-based; conditions: dose 100-1000 nM
Outline: (§3)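 Total RNA from 10^6 cells after 24 h treatment, Trizol-extracted and integrity-checked. 0.7 µg reverse transcribed, then SYBR-type qPCR: 95 °C 5 min, 40 cycles of 95 °C 15 s/60 °C 60 s. Melting curves checked. MYC or BRD4 normalised to PPIA and ACTB by ΔΔCq. At least three experiments; means ± SD.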

[16] = target: T2, Protein cereblon/Bromodomain-containing protein 4 (Homo sapiens); experiment: PROTAC activity at BRD4/Cereblon in human LS174T-dbet1 resistant cells assessed as MYC mRNA level at 500 to 1000 nM for 24 hrs by RT-qPCR analysis; type: cell-based; conditions: dose 500-1000 nM; outline: as §3

`Cc1ncsc1-c1ccc(CNC(=O)[C@@H]2C[C@@H](O)CN2C(=O)[C@@H](NC(=O)COCCOCCOCCNC(=O)C[C@@H]2N=C(c3ccc(Cl)cc3)c3c(sc(C)c3C)-n3c(C)nnc32)C(C)(C)C)cc1` was tested, and the inhibition (LS174T [1]) was “Dose-Dependent Effect”, the Activity [2] was “Active” and the Activity [3] was “Active”. The Activity [4] was “Active”, the Activity [5] was “Active” and the Activity [6] was “Active”. For the same compound, the Activity [7] was “Active”, the inhibition (HT-29) was “Active” and the Activity [8] was “Active”. For the same compound, the inhibition (DLD-1) was “Active”, the inhibition (HCT-116 [9]) was “Active” and the inhibition (Caco-2) was “Active”. The inhibition (LS174T [10]) was “Active”, the inhibition (SW480) was “Active” and the inhibition (HCT-116 [11]) was “Active”. For the same compound, the inhibition (COLO 320) was “Active”.
With `Cc1sc2c(c1C)C(c1ccc(Cl)cc1)=N[C@@H](CC(=O)NCCCCNC(=O)COc1cccc3c1C(=O)N(C1CCC(=O)NC1=O)C3=O)c1nnc(C)n1-2` (stereo not given in full) the inhibition (LS174T [1]) was “Dose-Dependent Effect”, the Activity [12] was “Active” and the Activity [13] was “Active”. For the same compound, the Activity [14] was “inactive”, the Activity [15] was “Active” and the inhibition (HT-29) was “Active”. The inhibition (DLD-1) was “Active”, the inhibition (HCT-116 [9]) was “Active” and the inhibition (Caco-2) was “Active”. For the same compound, the Activity [16] was “inactive”, the inhibition (LS174T [10]) was “Active” and the inhibition (SW480) was “Active”. The inhibition (HCT-116 [11]) was “Active” and the inhibition (COLO 320) was “Active”.
